SR-BI HDL uptake – inhibitors of SR-BI mediated HDL lipid uptake, primary screen, ldlA[mSR-BI] cells, fluorescence, single point. Scavenger receptor class B member 1 (Mus musculus), Q61009. ldlA[mSR-BI] CHO cells, DiI-HDL uptake fluorescence, 3 h. inhibition, % at 12.5 µM. 320,000 tested, 0.96% active. AID 488896, 2010;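 active = mean replicate inhibition of at least 70% and a set share of replicates each scoring 70 or more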;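 also: 0% = median of neutral control wells and 100% = median of positive control wells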
Target sequence (Q61009 whole entry, looked up): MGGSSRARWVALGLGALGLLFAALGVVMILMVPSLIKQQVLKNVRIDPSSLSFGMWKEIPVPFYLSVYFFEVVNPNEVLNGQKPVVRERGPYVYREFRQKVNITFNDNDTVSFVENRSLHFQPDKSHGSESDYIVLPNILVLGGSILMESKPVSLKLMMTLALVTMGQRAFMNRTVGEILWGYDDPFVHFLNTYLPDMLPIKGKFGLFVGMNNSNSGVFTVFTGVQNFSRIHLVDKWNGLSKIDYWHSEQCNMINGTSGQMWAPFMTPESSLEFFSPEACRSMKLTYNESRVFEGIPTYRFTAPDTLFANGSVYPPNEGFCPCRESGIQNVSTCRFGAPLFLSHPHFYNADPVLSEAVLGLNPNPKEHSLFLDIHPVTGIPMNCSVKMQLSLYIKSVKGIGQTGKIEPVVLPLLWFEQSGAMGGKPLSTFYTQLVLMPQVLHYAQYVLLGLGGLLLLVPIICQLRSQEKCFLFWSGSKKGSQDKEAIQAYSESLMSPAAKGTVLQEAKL
Efflux pump mplx – inhibitors of Candida efflux pumps in yeast, primary screen, S. cerevisiae, Nile Red, multiplex; S. cerevisiae Candida pump triplex; inhibition, % at 10 µM; 330,000 tested, 0.44% active; AID 485275, 2010;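 active = plate passing quality check with inhibition over a set limit, or well fluorescence over plate mean plus 4 SD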;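 also: Nile Red retained in pooled yeast measured as flow cytometry median fluorescence; 0% = buffer negative control and 100% = Enniatin B positive control; higher means more Nile Red kept so more efflux inhibition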
SR-BI DiI-HDL act – activators of SR-BI mediated DiI-HDL uptake, primary screen, ldlA[mSR-BI] CHO cells, DiI fluorescence; 3 h; 100 = double the neutral-control signal; activation, % at 12.5 µM; 320,000 tested, 0.096% active; AID 504775, 2011;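 active = mean replicate activation of at least 60% and every replicate at or above 60%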;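 also: 0% = median plate neutral-control signal and 100% = twice that signal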
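Material: SR-BI-overexpressing, LDLR-lacking CHO cells | Dosing: Single compound concentration, delivered by pin transfer | Probe or stimulus: Labelled HDL, 10 µg/mL | Signal: Bottom-read cell fluorescence after medium removal, ex 550/em 595 nm | Schedule: 3 h, 37 °C | Evaluation: HDL uptake via cellular fluorescence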
CaV13 FRET inh – Disruptors of the CACNA1D IQ motif to Ca2+-dependent inactivation inhibitor domain association, primary screening, Förster resonance energy transfer in intact living …. HEK cells, CFP/YFP FRET ICDI-IQ, plate reader, 10 min; percent FRET-ratio fall versus neutral wells. inhibition, % at 12.3 µM. 340,000 tested, 0.098% active. AID 743397;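 active = mean replicate inhibition of at least 30% and at least 1% of replicates passing that level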;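 also: 0% = median of the neutral control wells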
FN deposition inh – inhibitors of fibronectin matrix deposition, primary screen, AH1F cells, Alexa488-fibronectin fluorescence, plate reader; 350,000 tested, 0.086% active; inhibition, % at 12.6 µM; AH1F fibroblasts, overnight; AID 743247, 2014;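 active = mean inhibition across replicates of 30% or more, regardless of how many single replicates reach that level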;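 also: positive control wells lacked labelled fibronectin entirely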
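material = AH1F fibroblast monolayer depositing Alexa488-labelled fibronectin into matrix | amount = 10000 AH1F cells/well | buffer or medium = DMEM plus 2% serum, read in PBS | incubation = 1 h cell adhesion before compound, then overnight fibronectin incubation | detection = fluorescence at 485 nm excitation, 525 nm emission | evaluation = percent inhibition as loss of matrix-bound fibronectin fluorescence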
An asterisk follows results filed as active; . = not tested or not shown; + = active, no number. Shown are actives, neighbours in structure and some others; about 1.2% of the full set was active somewhere.

SMILES	SR-BI HDL uptake	Efflux pump mplx	SR-BI DiI-HDL act	CaV13 FRET inh	FN deposition inh
Cc1oc(-c2ccccc2F)nc1CS(=O)CC(=O)NC1CCCC1 (configuration not stated)	85*	0	-85	-3	-4
O=C(NCC1CC1)[C@H]1[C@H](CO)[C@H]2Cn3c(ccc(-c4cccnc4)c3=O)[C@@H]1N2C(=O)C1CCCC1	.	.	.	.	0
Cc1nn(-c2ccccc2)c(C)c1/C=N/NC(=O)CSc1nc2ccccc2c(=O)n1-c1ccc(Br)cc1	74*	0	-74	-5	12
CC(=O)Nc1ccc(NC(=O)CSc2nnc(-c3ccco3)o2)cc1	-16	0	16	-2	3
COCC(=O)Nc1ccc2c(c1)C(=O)N(C)C[C@H](OC)[C@H](C)CN[C@@H](C)CO2	.	.	.	.	-9
CC(C)NC(=O)N(C)C[C@H]1OCCCC[C@H](C)Oc2ccc(NS(=O)(=O)c3ccc(Cl)cc3)cc2C(=O)N([C@@H](C)CO)C[C@@H]1C	.	.	.	.	3
O=C(/C=C/c1ccc(Cl)cc1)N1CCN(CCN2C(=O)c3cccc4cccc(c34)C2=O)CC1	78*	.	-78	-4	8
CN(C)/C=C(/C#N)C(=O)c1cccc(Oc2ccc(C(C)(C)C)cc2)c1	71*	0	-71	-5	-1
CCOc1ccc(-c2cc3cc(OC)c(OC)cc3c(C)n2)cc1	74*	0	-74	-5	7
CC1(C)CC(=O)C2=C(C1)OC(=O)CC2c1cccs1 (configuration not stated)	.	0	.	-4	-2
COc1ccc(C(=O)Nc2nc(CC(=O)NCCc3ccccc3)cs2)cc1	42	0	-42	-5	-3
COc1ccccc1C(=O)COC(=O)c1cc([N+](=O)[O-])ccc1N1CCOCC1	85*	0	-85	-16	-1
O=C(CCN1CCCCC1)NCC[C@H]1CC[C@H](NC(=O)Cc2cccnc2)[C@H](CO)O1	.	.	.	.	-4
C[C@@H]1CN([C@H](C)CO)C(=O)Cc2cc(NC(=O)CCC(F)(F)F)ccc2O[C@H]1CN(C)Cc1ccc(Oc2ccccc2)cc1	.	.	.	.	8
COc1cc(OC)cc(C(=O)N2CCN(C(=O)c3ccc(-c4ccccc4)cc3)CC2)c1	79*	0	-79	-4	2
CCC(Oc1ccc(Br)cc1Cl)C(=O)Nc1nnc(C2CC2)s1 (configuration not stated)	-34	-2	34	.	.
CCOc1ccc(-n2c(SCC(=O)Nc3cc(OC)c([N+](=O)[O-])cc3C)nc3ccccc32)cc1	82*	0	-82	-9	1
O=C(C1CC1)N1CCc2cc(Br)cc(S(=O)(=O)NCc3ccccn3)c21	-54	0	54	.	3
C[C@@H]1CN([C@@H](C)CO)C(=O)c2cccc(NC(=O)CCCCCC(=O)Nc3ccccc3N)c2O[C@H]1CN(C)CC1CCCCC1	.	.	.	.	-1
COc1ccc(/C=C/C(=O)NC(=S)Nc2cc3oc4ccccc4c3cc2OC)cc1	-14	0	14	-3	1
CCC(=O)Nc1ccc2c(c1)C(=O)N(C)[C@H]1CC[C@H](CC(=O)NCC3CCCCC3)O[C@@H]1CO2	.	.	.	.	-12
COCCCN1CC(=O)N2C(c3cccc(C)c3)c3[nH]c4ccccc4c3C[C@H]2C1=O (some centres not stated)	76*	0	-76	-2	-3
COc1ccc(Br)cc1C(=O)Nc1ccccc1N1CCN(C(=O)c2ccccc2)CC1	54	0	-54	-6	-3
CC(C)c1cn(CC[C@@H]2CC[C@H](NC(=O)C3CCCC3)[C@@H](CO)O2)nn1	.	.	.	.	11
Cc1ccc(C(=O)N/N=C/c2cc(Br)ccc2O)cn1	75*	0	-75	-3	12
SMILES	SR-BI HDL uptake	Efflux pump mplx	SR-BI DiI-HDL act	CaV13 FRET inh	FN deposition inh
NC(=S)NN=C(c1ccccc1)c1ccccc1	36	0	-36	-4	-13
COc1ccc(OCCOC(=O)CN2C(=O)NC3(CCCC3)C2=O)cc1	-10	0	10	-5	-3
COc1cc2c(cc1OC)C(c1ccc(Br)cc1)NCC2 (configuration not stated)	.	0	.	-2	5
CN(C(=O)c1cccc(NC(=O)Cc2ccc(NC(=O)C3CCCN(C(=O)C4CCC4)C3)cc2)c1)C1CCCCC1 (configuration not stated)	88*	.	-88	-5	-4
O=C(Cn1c(NCCO)nc2ccccc21)c1ccco1	-61	0	61*	-8	.
CN(C)C(=O)C[C@H]1C=C[C@H](NC(=O)C2CC2)[C@@H](CO)O1	.	.	.	.	2
Cc1ccc(-c2ccc(/C=C(\C#N)C(=O)Nc3cc(C)nn3-c3ccccc3)o2)cc1	.	1.5*	.	.	.
O=C(Nc1ccc2c(c1)OCO2)N[C@H]1CC[C@H](CCNC(=O)C2CCCC2)O[C@@H]1CO	.	.	.	.	1
COc1ccc(N/C=C/C(=O)c2cc(OC)c(OC)c(OC)c2)cc1	72*	0	-72	-4	17
CN(C)c1ccc(/C=C/c2ccc3ccccc3[n+]2C)cc1	-12	29*	12	-6	-14
O=C1C(NS(=O)(=O)c2ccccc2)=C(N2CCN(c3ccc(F)cc3)CC2)C(=O)c2ccccc21	87*	0	-87	-4	4
Cc1ccc(C(=O)OCn2ncc(Cl)c(Cl)c2=O)cc1	-5	0	5	-4	17*
Cc1cc(C)c(Cn2c(=O)n(CCCC(=O)NCc3ccco3)c(=O)c3sccc32)c(C)c1	42	0	-42	-5	34*
COCC(=O)N(C[C@@H]1N[C@H](CO)[C@H]1c1ccc(C2=CCCC2)cc1)C(C)C	.	.	.	.	-7
COc1ccc(C(=O)NC(=S)NNC(=O)c2ccccc2O)cc1	89*	0	-89	-4	9
CC1(C)CC[C@]2(C(=O)O)CC[C@]3(C)C(=CC[C@@H]4[C@@]5(C)CC[C@H](O[C@@H]6O[C@H](C(=O)O)[C@@H](O)[C@H](O[C@@H]7OC[C@H](O)[C@H](O)[C@H]7O)[C@H]6O)C(C)(C)[C@@H]5CC[C@]43C)[C@@H]2C1	-6	1	6	0	51*
CC(=O)c1c(C)[nH]c(C(=O)Nc2cc(C)cc(C)c2)c1C	83*	0	-83	.	.
O=C(N/N=C/c1cc(Cl)ccc1O)c1ccncc1	115*	0	-115	-36	4
